Experimental data from ChEMBL document CHEMBL3392953, “Synthesis and biological evaluation of furanoallocolchicinoids” (J Med Chem, 2015).

Assays:
HEK293 [1] = assay: Cytotoxicity against HEK293 cells after 72 hrs by MTT assay; format: functional, cell-based; conditions: Homo sapiens, HEK293, 72 h
How it was run: (§1)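 Cells seeded at 3x10^5 cells/mL 24 h before assay (HEK293, AsPC-1 in DMEM; Jurkat, W1308 in RPMI-1640; 10% FCS, 2-ME). Tenfold dilutions from […] to 1 nM added; untreated cells as controls. 72 h incubation, MTT 250 µg/ml added for last 6 h, formazan dissolved in DMSO, OD read. IC50 from titration curves; inhibition index = 1 − OD(treated)/OD(control).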

[2] = Induction of apoptosis in mouse W1308 cells assessed as apoptotic cells level at 200 nM after 48 hrs by 3,3'-dihexyloxacarbocyanine iodide and propidium iodide staining based flow cytometry (reference value: 11%); format: functional
[3] = Cytotoxicity against mouse W1308 cells after 72 hrs by MTT assay; format: functional, cell-based; conditions: W1308, 72 h; how it was run: as §1
ASPC1 [4] = assay: Cytotoxicity against human AsPC1 cells after 72 hrs by MTT assay; format: functional, cell-based; conditions: ASPC1, 72 h; how it was run: as §1
[5] = Induction of apoptosis in mouse W1308 cells assessed as pre-apoptotic cells level at 200 nM after 48 hrs by 3,3'-dihexyloxacarbocyanine iodide and propidium iodide staining based flow cytometry (reference value: 17%); format: functional
Jurkat [6] = assay: Cytotoxicity against human Jurkat cells after 72 hrs by MTT assay; format: functional, cell-based; how it was run: as §1
HEK293 [7] = assay: Growth inhibition of HEK293 cells at 100 uM after 72 hrs by MTT assay; format: functional; conditions: Homo sapiens, HEK293, 72 h; read-out: GI
Jurkat [8] = assay: Growth inhibition of human Jurkat cells at 100 uM after 72 hrs by MTT assay; format: functional; conditions: read-out: GI
[9] = Growth inhibition of mouse W1308 cells at 100 uM after 72 hrs by MTT assay; format: functional; conditions: W1308, 72 h, read-out: GI
[10] = Inhibition of lamb brain tubulin polymerization assessed as reduction in microtubule assembly by spectrophotometry; parameters: species or system Ovis aries
How it was run: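 Tubulin purified from lamb brain by ammonium sulfate fractionation and ion-exchange chromatography. Assembly in 20 mM sodium phosphate, 1 mM EGTA, 10 mM MgCl2, 3.4 M glycerol, 1 mM GTP, pH 6.5, started by warming to 37 °C; turbidity followed at 350 nm over time. Inhibition plotted against ligand:tubulin molar ratio.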

ASPC1 [11] = assay: Growth inhibition of human AsPC1 cells at 100 uM after 72 hrs by MTT assay; format: functional; conditions: ASPC1, 72 h, read-out: GI
Mus musculus [12] = assay: Toxicity in C57BL/6 mouse assessed as interphase microtubule de-stabilizing activity by measuring influx of rhodamine in to heart at 1 mg/kg, iv co-administered with rhodamine B by fluorimetry; format: organism-based; parameters: dose 1 mg/kg, route intravenous; conditions: in vivo
How it was run: (§2)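 Intact mice, 6–8 wk, 3 per group; compound dissolved in DMSO at 20 mM, 4 µl diluted into 200 µl saline (1 mg/kg), mixed with 50 µl rhodamine B, single i.v. injection; controls DMSO plus rhodamine B. Killed 4 h later; organs cut, extracted in 0.3N acid in ethanol 2 h at 37 °C, centrifuged, supernatant fluorescence read with 540 nm filter.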

[13] = Reduction in blood-brain barrier permeability in […]; format: ADME, tissue-based, C57BL/6, Endothelial cell; parameters: scale not given: the % may be the effect or the level left; conditions: mouse; how it was run: as §2
Mus musculus [14] = assay: Toxicity in C57BL/6 mouse assessed as interphase microtubule de-stabilizing activity by measuring leakage of rhodamine through the gut at 1 mg/kg, iv co-administered with rhodamine B by fluorimetry; format: organism-based; parameters: dose 1 mg/kg, route intravenous; conditions: in vivo; how it was run: as §2
Mus musculus [15] = assay: Toxicity in C57BL/6 mouse assessed as interphase microtubule de-stabilizing activity by measuring influx of rhodamine in to spleen at 1 mg/kg, iv co-administered with rhodamine B by fluorimetry; format: organism-based; parameters: dose 1 mg/kg, route intravenous; conditions: in vivo; how it was run: as §2

| IC50 [10] | Compound | IC50 (HEK293 [1]) | Activity [2] | IC50 [3] | IC50 (ASPC1 [4]) | Activity [5] | IC50 (Jurkat [6]) | inhibition of growth at 100 µM (HEK293 [7]) | inhibition of growth at 100 µM (Jurkat [8]) | inhibition of growth at 100 µM [9] | inhibition of growth at 100 µM (ASPC1 [11]) | Activity (Mus musculus [12]) | Activity [13] | ligand/tubulin molar ratio [10] | Activity (Mus musculus [14]) | Activity (Mus musculus [15]) |
| --- | --- | --- | --- | --- | --- | --- | --- | --- | --- | --- | --- | --- | --- | --- | --- | --- |
| – | COc1cc2c(c(OC)c1OC)-c1ccc3c(ccn3C)c1C(=O)CC2 | < 20 nM | 29% | < 0.02 µM | < 0.02 µM | 20% | < 20 nM | – | – | – | – | – | – | – | – | – |
| 0.3 molar ratio | COc1cc2c(c(OC)c1OC)-c1cc3cc(C(C)O)oc3cc1[C@@H](NC(C)=O)CC2 (stereo not given in full) | < 200 nM | 20% | < 0.2 µM | < 0.2 µM | 29% | < 200 nM | 60% | 60% | 60% | 60% | – | – | – | – | – |
| – | COc1cc2c(c(OC)c1OC)-c1cc3cc(CCO)oc3cc1[C@@H](NC(C)=O)CC2 | 1000 nM | – | 1 µM | 2 µM | – | 1000 nM | 50% | 50% | 50% | 50% | – | – | – | – | – |
| – | COc1ccc(/C=C\c2cc(OC)c(OC)c(OC)c2)cc1O [COMBRETASTATIN A4] | – | – | – | – | – | – | – | – | – | – | Toxic | 40% | 0.09 | Toxic | Toxic |
| – | COc1cc2c(c(OC)c1OC)-c1cc3cc(-c4ccccn4)oc3cc1[C@@H](NC(C)=O)CC2 | 20000 nM | – | 10 µM | 20 µM | – | 20000 nM | – | – | – | – | – | – | – | – | – |
| – | COc1cc2c(c(OC)c1OC)-c1ccc(OC)c(=O)cc1[C@@H](NC(C)=O)CC2 [COLCHICINE] | – | – | – | – | – | – | – | – | – | – | Toxic | – | – | Toxic | Toxic |
| – | COc1cc2c(c(OC)c1OC)-c1cc3cc(C4(O)CCCC4)oc3cc1[C@@H](NC(C)=O)CC2 | 4000 nM | – | 8 µM | 20 µM | – | 4000 nM | 50% | 50% | 50% | 50% | – | – | – | – | – |
